# Hits are enriched below; roughly 2.3% of the tested compounds scored in any of these assays.
# UCH37 DUB inh – human UCH37 deubiquitinating enzyme inhibition | purified proteasome/UCH37, Ub-AMC cleavage fluorescence | inhibition, % (no concentration beside the values) | hit rate 0.33% among 330,000 | AID 588478;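 active = mean inhibition over replicate wells above about 20%, limit read from the data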;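 note: 0% = compound-free wells with enzyme and 100% = wells lacking proteasome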
# Target sequence (Q9Y5K5 whole entry, looked up): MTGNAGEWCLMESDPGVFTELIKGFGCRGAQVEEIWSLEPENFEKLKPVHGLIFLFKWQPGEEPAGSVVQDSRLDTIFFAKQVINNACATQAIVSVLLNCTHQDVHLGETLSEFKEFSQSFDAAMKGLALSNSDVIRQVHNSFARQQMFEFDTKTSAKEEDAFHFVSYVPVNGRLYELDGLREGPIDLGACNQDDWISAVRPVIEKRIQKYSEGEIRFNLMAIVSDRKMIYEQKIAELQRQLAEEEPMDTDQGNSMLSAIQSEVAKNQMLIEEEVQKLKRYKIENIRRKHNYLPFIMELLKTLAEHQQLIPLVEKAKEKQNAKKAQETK
#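 Schedule: 30 min plus 25 min, room temperature / Material: human UCH37 within purified proteasomes / Technique: AMC fluorescence intensity at 355/460 nm / Buffer or medium: pH 7.4 Tris-HCl (50 mM) with ovalbumin, ATP-MgCl2, DTT / Controls: wells without proteasome as full block, compound-free enzyme plus substrate as uninhibited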
# PREPL inh – inhibitors of human prolyl oligopeptidase-like enzyme PREPL. Q4J6C6. recombinant PREPL, fluorescence polarization activity-based probe. inhibition, % at 5.96 µM. hit rate 0.68% among 320,000. AID 2751; in the data active = inhibition above about 43%;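 note: 0% = enzyme with DMSO and 100% = wells lacking enzyme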
# PP5 primary – inhibitors of human protein phosphatase 5 (PP5). hit rate 0.18% among 320,000. AID 1987. purified PP5c, OMFP substrate fluorescence. P53041. inhibition, % at 6.7 µM;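 active = inhibition above the campaign's mean inhibition across all tested compounds plus 3 SD, cut at about 9.5% in these data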;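 note: 0% = DMSO only and 100% = 100 µM cantharidin control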
# PP1 counter – blocks human PP1-alpha phosphatase, a PP5 counter-screen; inhibition, % at 6.7 µM; hit rate 0.9% among 320,000; P62136; purified PP1alpha, OMFP fluorescence; AID 2235;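 active = inhibition above the mean inhibition of all tested compounds plus 3 SD, computed separately for each screening campaign, cut at about 15% in these data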
# CTSL1 counter – blocks F. hepatica cathepsin L1 in PFM18AAP counter-screen; inhibition, % at 5.96 µM; recombinant F. hepatica cathepsin L1, Z-Leu-Arg-MCA fluorescence; hit rate 0.49% among 300,000;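 active = inhibition above the mean of all tested compounds plus 3 SD, set per screening campaign, cut at about 17% in these data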;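 note: 0% = plate median of test compound wells and 100% = 1 µM Z-Phe-Ala-diazomethylketone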
# UBC13 polyUb – inhibitors of human UBC13 polyubiquitin chain formation; P61088; hit rate 0.47% among 330,000; AID 485273; inhibition, % at 20 µM; TR-FRET; in the data active = inhibition above about 45%, passing the limit was not always enough
# Target sequence (P61088 whole entry, looked up): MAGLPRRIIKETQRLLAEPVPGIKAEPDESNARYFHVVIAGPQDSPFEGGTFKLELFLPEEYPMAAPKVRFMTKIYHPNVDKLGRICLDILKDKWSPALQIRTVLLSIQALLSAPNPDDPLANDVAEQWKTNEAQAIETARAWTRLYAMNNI
# Numbers without * were called inactive; . = not tested or not shown; ! = a repeat was not active.
SMILES,UCH37 DUB inh,PREPL inh,PP5 primary,PP1 counter,CTSL1 counter,UBC13 polyUb
C/C(=N\NC(N)=S)C12CC3CC(CC(C3)C1)C2,.,-4.9,-0.5,-1.9,18.1*,-4.6
CC(C)c1ccccc1NC(=O)COc1ccc2c(=O)c(Oc3ccc4ccccc4c3)coc2c1,.,-1.8,4.4,18.4*,7.6,4.5
CC(CC(=O)NCc1ccccc1)=NNC(N)=S,1.5,.,.,.,.,.
Fc1cccc(Cl)c1CNc1ccc(N2CCCC2)cc1,0.2,42.0,2.9,16.9*,-6.3,-8.2
O=c1cc(O)nc(SCc2ccccc2)n1-c1ccccc1,2.9,1.8,-1.1,16.8*!,-2.4,16.2
O=C(c1ccc(-c2ccc(Cl)cc2)o1)N1CCN(c2ccc([N+](=O)[O-])cc2Cl)CC1,0.3,5.1,-0.1,16.2*,-0.3,-1.4
COc1ccc(C=Nn2cnc3scc(-c4cccs4)c3c2=O)cc1OC,-23.5,.,.,.,.,.
CC(=O)c1c(OC(=O)c2ccc(C)cc2)c2ccccc2n1C,-0.7,7.8,0.6,-0.5,1.4,-2.8
O=S(=O)(O)c1ccc(NN=Cc2ccccc2O)cc1,22.6*,.,.,.,.,.
c1ccc(CNc2ccc(N3CCOCC3)cc2)cc1,-1.6,40.9,.,.,.,6.0
COc1cc(OC)c2c(-c3ccccc3)cc(=O)oc2c1C(CCN1CCN(c2ccccc2)CC1)c1ccc(N(C)C)cc1 (stereo not given),4.5,15.1,5.2,15.9*,0.3,-5.0
CSc1ccc(C=NNc2nc(C)cc(=O)[nH]2)cc1,7.8,.,.,.,.,.
CCOc1ccccc1N1Cc2cc(C)c(C)cc2C1,7.6,5.6,2.9,15.3*,-0.8,-24.2
CC[n+]1ccccc1/C=C/c1ccc(N(C)C)cc1,20.8*,.,.,.,.,.
CCCN(Cc1cc2cc(C)ccc2[nH]c1=O)C(=O)c1cccc([N+](=O)[O-])c1,2.6,2.6,3.5,1.2,18.6*,0.6
O=C(NN=Cc1ccc(O)c([N+](=O)[O-])c1)c1ccncc1,20.4*,.,.,.,.,.
O=C(Cc1ccccc1)NN=Cc1cc(Br)cc(Cl)c1O,-12.5,.,.,.,.,.
COc1cccc(C=NNC(=O)c2ccncc2)c1OC(=O)c1ccc(Br)cc1,2.5,.,.,.,.,.
Cc1cc(C(=O)O)ccc1-n1c(C)cc(C=C2C(=O)c3ccccc3C2=O)c1C,14.9,5.0,4.9,0.1,18.9*,-46.1
COCCCNC(=O)C(=O)NN=Cc1ccc(OCC(=O)Nc2cccc(Cl)c2C)c(OC)c1,2.4,.,.,.,.,.
CC(CC(=O)Nc1cccc(Br)c1)=NNC(=O)c1ccc(O)cc1O,1.7,.,.,.,.,.
CCOC(=O)CN(C#N)c1nc(N(C)C)nc(N(C)C)n1,.,-3.8,-1.1,-3.5,53.5*,14.3
CCNc1nc(NC(C)C)nc(N(C#N)CC(=O)OC)n1,1.6,0.4,0.0,-2.9,71.4*,-6.0
COc1cc(OC)c(/C=C2\C(=O)Nc3ccccc32)c(OC)c1,3.9,0.5,3.6,-4.9,38.3*,-27.5
CC1CCCC(=NNC(=O)COc2ccccc2Cl)C1 (stereo not given),2.3,.,.,.,.,.
SMILES,UCH37 DUB inh,PREPL inh,PP5 primary,PP1 counter,CTSL1 counter,UBC13 polyUb
COc1ccc(-c2ccc(C(c3c(C)[nH][nH]c3=O)c3c(C)[nH][nH]c3=O)o2)c([N+](=O)[O-])c1,8.0,.,.,.,.,-58.7
CCCC=NNc1nc2ccccc2s1,0.4,.,.,.,.,.
CC(=NN=c1sc2ccccc2n1C)c1ccc(N2CCOCC2)cc1,4.9,.,.,.,.,.
O=[N+]([O-])c1ccc(Nc2nc(NN=Cc3ccc4c(c3)OCO4)nc(N3CCCCC3)n2)cc1,9.9,.,.,.,.,.
COC(=O)c1cccc2nc3c(C(C)O)cccc3nc12 (stereo not given),6.9,12.2,7.6,4.3,86.8*,-23.7
Cc1cccc(C(=O)Nc2cccc(C(=O)NN=Cc3ccncc3)c2)c1,6.1,.,.,.,.,.
CN1CCN(C2=C(Cl)C(=O)C(c3cnc(N4CCCCC4)s3)=C(Cl)C2=O)CC1,-21.5,49.7*,4.9,5.8,-1.4,-17.6
CCN1CCN(c2ccc(NC(=O)Cc3ccccc3)cc2)CC1,0.9,16.4,0.1,-2.5,-2.9,7.7
CC(=O)NCc1ccc(S(=O)(=O)NN=Cc2ccccc2)cc1,2.1,.,.,.,.,.
CC(=O)Nc1ccc(NC(=O)CC2SC(=O)N(CC(=O)c3ccccc3)C2=O)cc1 (stereo not given),2.7,1.9,1.9,2.0,96.1*,4.2
CSCC[C@H](N)C(=O)NCC1CCC(C(=O)N[C@@H](Cc2ccccc2)C(=O)O)CC1 (stereo not given in full),0.9,.,.,.,.,.
Cn1c(=O)n(C)c2cc(/C=N/NC(N)=S)ccc21,.,-0.4,0.0,-2.2,32.7*,-3.3
COc1nccc(Nc2ccccc2)c1C#N,4.3,2.1,0.5,-3.2,0.7,14.6
O=c1c2ccccc2nc(/C=C/c2cccnc2)n1CCc1ccccc1,.,18.0,5.1,15.7*,-2.6,5.1
Cc1nn(C)cc1C=NNC(=O)c1ccc2c(c1)c(C)c(C)n2Cc1ccccc1,0.3,.,.,.,.,.
COc1cc(C2C(C(=O)c3ccc(C)o3)=C(O)C(=O)N2c2cc(C)on2)cc(Br)c1O (stereo not given),-0.7,-0.8,0.4,4.8,0.3,-7.9
CN(C)C=Nc1cc(=O)[nH]c(=O)n1CC1CC1,0.1,.,.,.,.,.
O=C1C(Cl)=C(N2CCCCC2)C(=O)N1c1ccccc1,-0.3,-2.5,0.8,-1.5,53.7*,4.9
CCOC(=O)c1cc(=O)n2[nH]c(-c3ccc(C)cc3)cc2n1,-35.8,6.3,3.7,4.0,-2.7,6.3
O=C1C(Cl)=C(N2CCOCC2)C(=O)N1c1ccc(Br)cc1,1.0,-0.2,1.5,-0.9,34.9*,-6.2
CN(C)CCCN(C(=O)c1cc2cc([N+](=O)[O-])ccc2s1)c1nc2cc3c(cc2s1)OCCO3,.,28.7,0.7,5.2,2.5,73.4*
COc1cccc(C(=O)NC(=S)Nc2ccccc2N2CCCC2)c1,18.8,4.1,2.9,-0.7,23.4*,8.1
CC(=O)Nc1ccc(OCC(O)CN2CCN(c3cc(Cl)ccc3C)CC2)cc1 (stereo not given),0.6,9.4,0.9,0.8,-0.3,9.1
CCC(=O)NC(c1ccco1)c1cc(Cl)c2cccnc2c1O (stereo not given),0.3,17.1,2.0,5.2,3.2,-21.8
CCCC(=O)NCc1ccc2c(c1)cc(C)n2C,1.8,20.0,-2.4,2.2,6.0,36.4
Cc1cccc(C)c1OCC(=O)NNC(=S)NC(=O)C1CC1,4.8,9.2,1.6,-1.2,-1.6,84.9*
CNC(=O)N(O)C1N(N=Cc2cc(Br)ccc2O)C(=S)SC1(C)C (stereo not given),3.6,.,.,.,.,.
CCOc1ccc(C2CC(c3ccc(OC)cc3)n3ncnc3N2)cc1 (stereo not given),-0.7,-33.0,2.2,-1.7,18.1*,4.5
O=C(CCl)NCc1c(Cl)cccc1-n1cccc1,4.6,4.6,0.4,0.7,17.5*,-1.8
